Common to all, as to type: tissue-based
For test [1], the species on record is Rattus norvegicus. The experiment in a line: Effect on Prostaglandin receptor-induced contraction in rat stomach fundus strip assessed as intrinsic activity at 0.4 ug by kymography relative to PGE1. In a few lines: (§1)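 Rat fundus strips in Krebs, dosed once tone was constant. Final bath concentrations were 2.70–13.5 × 10^-7 mol/L for the compound and 0.70–14.0 × 10^-9 mol/L for PGE1 standards, from ethanol stocks. Auxotonic kymograph recording, 10-min cycle, 90 s contact. PGE1-like activity was bracketed between two PGE1 standard doses, mean of five observations per concentration.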

The species entered for test [2] is Rattus norvegicus. The experiment in a line: Inhibition of Prostaglandin receptor-induced adenylate cyclase activation in rat liver homogenate assessed as cAMP level at 6.7 to 13.4 x 10^-3 M after 10 mins relative to control.
The species named for test [3] is Cavia porcellus. The experiment in a line: Effect on Prostaglandin receptor-induced contraction in guinea pig ileum assessed as intrinsic activity at 0.4 ug by kymography relative to PGE1. In a few lines:
(§2)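 Guinea-pig terminal ileum in a 3-mL oxygenated Tyrode bath at 30 °C with cyproheptadine 3 × 10^-9 mol/L. Dosed at 5-min intervals, 30 s contact, isotonic lever on a smoked drum. Final concentrations were 3.6–17.9 × 10^-7 mol/L for the compound and 0.94–18.8 × 10^-9 mol/L for PGE1 standards. Activity bracketed between two PGE1 doses, mean of five observations.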

For test [4], the species on record is Rattus norvegicus. The experiment in a line: Effect on Prostaglandin receptor-induced contraction in rat stomach fundus strip assessed as intrinsic activity at 1.6 ug by kymography relative to PGE1. In a few lines: as §1
Test [5] can be described thus: Competitive inhibition of Prostaglandin receptor in rat stomach fundus strip assessed as inhibition of PGE1-induced contraction by kymography. The essentials:
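Rat stomach fundus strip contractions to PGE1 11.3 × 10^-9 mol/L compared with and without analogue at 2.15–21.5 × 10^-6 mol/L. Stock in ethanol, diluted in Krebs. Kymograph with auxotonic lever, load 1 g baseline and 3 g maximal, 10-min dose cycle, 90 s contact. Approximate IC50 taken from the inhibition concentration-response curve in four preparations.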

The species entered for test [6] is Cavia porcellus. The experiment in a line: Effect on Prostaglandin receptor-induced contraction in guinea pig ileum assessed as intrinsic activity at 0.8 ug by kymography relative to PGE1. In a few lines:
as §2

For test [7], the species on record is Rattus norvegicus. The experiment in a line: Induction of Prostaglandin receptor-induced adenylate cyclase activation in rat liver homogenate assessed as increase in cAMP level at 6.7 to 13.4 x 10^-3 M after 10 mins relative to control. The essentials:
(§3)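 Rat liver homogenate adenylate cyclase, 10 min at 37 °C in Tris-HCl 0.1 mol/L pH 8.0 with ATP 4 × 10^-3, MgSO4 15 × 10^-3, GTP 5 × 10^-4, EGTA 1 × 10^-4 and theophylline 5 × 10^-3 mol/L. Stopped by 2 min boiling, then frozen, thawed and centrifuged. cAMP in the supernatant measured by the Brown method, saline blanks, four replicates.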
(In general: Changes in cAMP serve as a functional read-out for many G protein-coupled receptors.)

The species entered for test [8] is Rattus norvegicus. The experiment in a line: Effect on Prostaglandin receptor-induced contraction in rat stomach fundus strip assessed as intrinsic activity at 0.8 ug by kymography relative to PGE1. The essentials: as §1
Test [9] is filed under the species Rattus norvegicus. The experiment in a line: Effect on Prostaglandin receptor-induced contraction in rat stomach fundus strip assessed as intrinsic activity at 2.0 ug by kymography relative to PGE1. In a few lines: as §1
Test [10] is filed under the species Cavia porcellus. The experiment in a line: Effect on Prostaglandin receptor-induced contraction in guinea pig ileum assessed as intrinsic activity at 2.0 ug by kymography relative to PGE1. In a few lines: as §2
Test [11] is filed under the species Cavia porcellus. The experiment in a line: Effect on Prostaglandin receptor-induced contraction in guinea pig ileum assessed as intrinsic activity at 1.6 ug by kymography relative to PGE1. In a few lines: as §2
The species named for test [12] is Rattus norvegicus. The experiment in a line: Induction of Prostaglandin receptor-induced adenylate cyclase activation in rat liver homogenate assessed as increase in cAMP level at equimolar dose of 2.8 x 10^-5 mol/L PGE1 after 10 mins relative to control. In a few lines:
as §3

The source made the active and inactive calls. No cut-off for these calls is given here.

In the case of `CCCCCC(O)/C=C/c1[nH]c2ccccc2c1CCCCCCC(=O)O` (configuration not stated), the Intrinsic activity in the test filed under Rattus norvegicus [1] came out at 0.00075; in the test listed under Cavia porcellus [3] it was 0.004; in the test filed under Rattus norvegicus [4], 0.00056; in the test listed under Cavia porcellus [6], 0.0029; in the test listed under Rattus norvegicus [8], 0.00075; in the test filed under Rattus norvegicus [9], 0.00055. The Intrinsic activity came out at 0.0057 in the test listed under Cavia porcellus [10] and 0.0014 in the test filed under Cavia porcellus [11]. Moreover, in the test filed under Rattus norvegicus [2], the inhibition – broadly, the change of the read-out against control, counted positive when it falls – was 40%. The IC50 (commonly the concentration needed to halve the response being measured) in test [5] is 11.8 µM. For the same compound, the result in the test filed under Rattus norvegicus [7] was Active. The result in the test filed under Rattus norvegicus [12] was inactive.

These data come from ChEMBL document CHEMBL3244177, “Synthesis and prostaglandin-like activity of 2-(trans-3-hydroxy-1-octenyl)-3-indoleheptanoic acid” (J Med Chem, 1978).
